What was measured:
Rattus norvegicus [1] = assay: Mineralizing surface/bone surface(%) measured Histomorphometrically after a dose of 10 ug/kg in proximal tibial metaphysis; assay type: functional
How it was run: (§1)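 Ovariectomized six-month-old rats, 6-8 per group, were dosed subcutaneously once daily at 0.01–3.0 mg/kg for 60 days, starting 60 days after surgery. Vehicle was acetate-buffered saline, methylcellulose and polyoxyethylenesorbitan monooleate. Labels were xylenol orange 90 mg/kg pretreatment and calcein 10 mg/kg at 14 and 4 days before necropsy. Histomorphometry covered the proximal tibial metaphysis, 1–4 mm distal to the growth plate–metaphyseal junction. ANOVA/LSD versus vehicle.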

Rattus norvegicus [2] = assay: Bone formation rate/tissue volume (%/year) bone measured histomorphometrically after a dose of 30 ug/kg in proximal tibial metaphysis; assay type: functional; details: at 30 µg/kg
[3] = molecular target: T1, Prostaglandin E2 receptor EP1 subtype (Homo sapiens, UniProt P34995); assay: In vitro binding at EP1 human prostaglandin receptor using [3H]PGE-2 as radioligand
T1 sequence (P34995 whole entry): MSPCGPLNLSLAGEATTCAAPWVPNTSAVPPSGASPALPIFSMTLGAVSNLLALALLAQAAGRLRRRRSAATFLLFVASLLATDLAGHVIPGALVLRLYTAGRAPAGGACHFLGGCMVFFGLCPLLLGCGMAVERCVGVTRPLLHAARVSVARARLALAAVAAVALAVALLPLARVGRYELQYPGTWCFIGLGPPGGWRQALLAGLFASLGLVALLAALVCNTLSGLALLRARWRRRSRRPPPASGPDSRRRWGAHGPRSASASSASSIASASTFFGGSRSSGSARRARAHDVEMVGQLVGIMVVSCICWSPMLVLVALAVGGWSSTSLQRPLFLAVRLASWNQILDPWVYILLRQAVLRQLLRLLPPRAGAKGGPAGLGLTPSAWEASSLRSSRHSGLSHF
How it was run: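 hEP1 transiently expressed in COS-7 cells by the hFP transfection and membrane protocol, with membranes in TME buffer pH 6.0. Competition binding used 5 nM [3H]PGE2, 1 h at 23 °C, filtration and scintillation counting.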

Rattus norvegicus [4] = assay: Bone Volume /Tissue Volume (%)measured Histomorphometrically after a dose of 30 ug/kg in proximal tibial metaphysis; assay type: functional; details: at 30 µg/kg
Rattus norvegicus [5] = assay: Mineralizing surface/bone surface(%) measured Histomorphometrically after a dose of 100 ug/kg in proximal tibial metaphysis; assay type: functional; how it was run: as §1
Rattus norvegicus [6] = assay: Marrow area (mm) measured Histomorphometrically after a dose of 3000 ug/kg in tibial diaphysis; assay type: functional
How it was run: (§2)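 Six-month-old rats, bilaterally ovariectomized, 6-8 per group, on natural chow. After 60 days they received once-daily subcutaneous dosing for 60 days at 0.01–3.0 mg/kg. Vehicle was acetate-buffered saline with methylcellulose and polyoxyethylenesorbitan monooleate. Labels were xylenol orange 90 mg/kg before treatment and calcein 10 mg/kg 14 and 4 days before sacrifice. Tibial histomorphometry was read under fluorescent light, with ANOVA/LSD versus vehicle.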

Rattus norvegicus [7] = assay: Endosteal eroded surface(%) measured Histomorphometrically after a dose of 3000 ug/kg in tibial diaphysis; assay type: functional
How it was run: (§3)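 Tibial histomorphometry in 6-month-old rats, OVX 60 days before treatment, then daily injection for 60 days. Vehicle was acetate-buffered saline with methylcellulose and polyoxyethylenesorbitan monooleate. Rats received xylenol orange 90 mg/kg before treatment and calcein 10 mg/kg at 14 and 4 days pre-sacrifice. Rats were killed by cardiac puncture under ketamine/xylazine. Groups were compared with vehicle by ANOVA plus LSD test.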

Rattus norvegicus [8] = assay: Periosteal mineralizing surface (%) measured Histomorphometrically after a dose of 30 ug/kg in tibial diaphysis; assay type: functional
How it was run: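 Rats on natural chow (1.46% Ca) were bilaterally ovariectomized at 6 months and left untreated for 60 days. They then received once-daily subcutaneous doses for 60 days, with vehicle of acetate-buffered saline, methylcellulose and polysorbate. Xylenol orange (90 mg/kg) was given before treatment and calcein (10 mg/kg) 14 and 4 days before sacrifice. Tibiae were analysed by fluorescent histomorphometry, 6-8 rats/group, ANOVA/LSD vs vehicle.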

Rattus norvegicus [9] = assay: Periosteal mineral apposition rate ([…]) measured Histomorphometrically after a dose of 100 ug/kg in tibial diaphysis; assay type: functional; how it was run: as §2
Rattus norvegicus [10] = assay: Mineral apposition rate ([…])bone measured Histomorphometrically after a dose of 1000 ug/kg in tibial diaphysis; assay type: functional; how it was run: as §2
Rattus norvegicus [11] = assay: Mineral apposition rate ([…])bone measured Histomorphometrically after a dose of 3000 ug/kg in proximal tibial metaphysis; assay type: functional; how it was run: as §1
Rattus norvegicus [12] = assay: Bone Volume /Tissue Volume (%)measured Histomorphometrically after a dose of 10 ug/kg in proximal tibial metaphysis; assay type: functional; details: at 10 µg/kg
Rattus norvegicus [13] = assay: Bone Volume /Tissue Volume (%)measured Histomorphometrically after a dose of 3000 ug/kg in proximal tibial metaphysis; assay type: functional; details: at 3000 µg/kg
Rattus norvegicus [14] = assay: Marrow area (mm) measured Histomorphometrically after a dose of 30 ug/kg in tibial diaphysis; assay type: functional; how it was run: as §2
Rattus norvegicus [15] = assay: Trabecular no (mm)measured Histomorphometrically after a dose of 100 ug/kg in proximal tibial metaphysis; assay type: functional, Trabecula
How it was run: (§4)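 Six-month-old rats were ovariectomized, and 60 days later daily subcutaneous dosing began for 60 days, with vehicle of acetate-buffered saline, methylcellulose and polysorbate. Xylenol orange (90 mg/kg) labelled bone pre-treatment and calcein (10 mg/kg) 14 and 4 days pre-sacrifice. Histomorphometry covered the proximal tibial metaphysis 1-4 mm distal to the growth plate-metaphyseal junction. Groups were 6-8 rats, compared by ANOVA/LSD vs vehicle.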

Rattus norvegicus [16] = assay: Bone formation rate/bone volume (%/year)bone measured Histomorphometrically after a dose of 10 ug/kg in proximal tibial metaphysis; assay type: functional; details: at 10 µg/kg
Rattus norvegicus [17] = assay: Endosteal eroded surface(%) measured Histomorphometrically after a dose of 1000 ug/kg in tibial diaphysis; assay type: functional; how it was run: as §3
Rattus norvegicus [18] = assay: Trabecular thickness […] measured Histomorphometrically after a dose of 300 ug/kg in proximal tibial metaphysis; assay type: functional, Trabecula; how it was run: as §4
Rattus norvegicus [19] = assay: Trabecular thickness […] measured Histomorphometrically after a dose of 3000 ug/kg in proximal tibial metaphysis; assay type: functional, Trabecula; how it was run: as §4
Rattus norvegicus [20] = assay: Mineral apposition rate ([…])bone measured Histomorphometrically after a dose of 3000 ug/kg in tibial diaphysis; assay type: functional; how it was run: as §2
Rattus norvegicus [21] = assay: Trabecular no (mm)measured Histomorphometrically after a dose of 10 ug/kg in proximal tibial metaphysis; assay type: functional, Trabecula; how it was run: as §4
Rattus norvegicus [22] = assay: Bone formation rate/tissue volume (%/year) bone measured histomorphometrically after a dose of 100 ug/kg in proximal tibial metaphysis; assay type: functional; details: at 100 µg/kg
Rattus norvegicus [23] = assay: Bone formation rate/bone volume (%/year)bone measured Histomorphometrically after a dose of 30 ug/kg in proximal tibial metaphysis; assay type: functional; details: at 30 µg/kg
[24] = molecular target: Prostaglandin E2 receptor EP2 subtype (Homo sapiens, UniProt P43116); assay: In vitro binding at EP2 human prostaglandin receptor
How it was run: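 Receptors stably expressed in CHO cells, collected 4-5 days after seeding. Membranes made by lysis (Tris, EDTA, protease inhibitors) and 100000g pellet, then resuspended at 1 mg protein/mL in TME. Radioligands at 5 nM: [3H]PGE2 for EP2/EP3/EP4, [3H]Iloprost for IP, [3H]SQ-29548 for TP. Competition binding with filtration and counting.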

Rattus norvegicus [25] = assay: Endosteal eroded surface(%) measured Histomorphometrically after a dose of 10 ug/kg in tibial diaphysis; assay type: functional; how it was run: as §3

Prostaglandin E2 receptor EP2 subtype, sequence (P43116 whole entry): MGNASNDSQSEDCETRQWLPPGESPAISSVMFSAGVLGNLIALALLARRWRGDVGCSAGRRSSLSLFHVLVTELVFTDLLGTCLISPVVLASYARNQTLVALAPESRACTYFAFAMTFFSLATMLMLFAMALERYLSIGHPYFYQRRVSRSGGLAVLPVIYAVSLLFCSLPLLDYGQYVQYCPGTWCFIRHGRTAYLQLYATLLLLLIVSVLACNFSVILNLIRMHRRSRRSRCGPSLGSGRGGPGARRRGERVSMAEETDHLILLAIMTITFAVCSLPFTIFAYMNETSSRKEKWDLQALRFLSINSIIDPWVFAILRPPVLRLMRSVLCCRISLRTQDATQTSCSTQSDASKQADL

CP(=O)(O)CCC/C=C\C[C@@H]1[C@@H](/C=C/[C@@H](O)COc2ccccc2)[C@H](O)C[C@@H]1O
Activity (Rattus norvegicus [1]): 28.37% | Activity (Rattus norvegicus [2]): 17.55% | IC50 [3]: > 10 µM | Activity (Rattus norvegicus [4]): 3.63% | Activity (Rattus norvegicus [5]): 27.11% | Marrow area (Rattus norvegicus [6]): 0.74 mm | Endosteal eroded surface (Rattus norvegicus [7]): 2.2% | Periosteal mineralizing surface (Rattus norvegicus [8]): 26.23% | Periosteal mineral apposition rate (Rattus norvegicus [9]): 0.38 µm day-1 | Mineral apposition rate (Rattus norvegicus [10]): 1.01 µm/day | Mineral apposition rate (Rattus norvegicus [11]): 0.94 µm/day | Activity (Rattus norvegicus [12]): 2.23% | Activity (Rattus norvegicus [13]): 8.51% | Marrow area (Rattus norvegicus [14]): 0.87 mm² | Trabecular no. (Rattus norvegicus [15]): 1.28 1/mm | Activity (Rattus norvegicus [16]): 498.01% | Endosteal eroded surface (Rattus norvegicus [17]): 2.74% | Trabecular thickness (Rattus norvegicus [18]): 44 µm | Trabecular thickness (Rattus norvegicus [19]): 55.8 µm | Mineral apposition rate (Rattus norvegicus [20]): 1.03 µm/day | Trabecular no. (Rattus norvegicus [21]): 0.58 1/mm | Activity (Rattus norvegicus [22]): 18.23% | Activity (Rattus norvegicus [23]): 495.65% | IC50 [24]: > 10 µM | Endosteal eroded surface (Rattus norvegicus [25]): 11.83%

Reference: ChEMBL document CHEMBL1134785, “Synthesis and biological evaluation of prostaglandin-F alkylphosphinic acid derivatives as bone anabolic agents for the treatment of osteoporosis” (J Med Chem, 2001)
